In ChEMBL document CHEMBL1124257, “An examination of O-2-isocephems as orally absorbable antibiotics” (J Med Chem, 1988):
Values after ≈ are worked out from the molar mass of the structure shown.

Key:
[1] = tested on: Klebsiella pneumoniae; experiment: Minimum inhibitory concentration (MIC) against Klebsiella pneumoniae by 2-fold microdilution technique.; assay type: functional
In short: (§1)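 For each organism, an overnight culture was grown in Mueller-Hinton broth at 37 °C. Twofold microtiter dilutions in Nutrient Broth covered 0.005–125 µg/mL. Each well received about 10^4 organisms, and plates were incubated 18 h at 37 °C. MIC was the lowest concentration giving no visible growth.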

[2] = tested on: Streptococcus pyogenes; experiment: Minimum inhibitory concentration (MIC) against Streptococcus pyogenes by 2-fold microdilution technique; assay type: functional; in short: as §1
[3] = tested on: Escherichia coli; experiment: Minimum inhibitory concentration (MIC) […] against Escherichia coli.; assay type: functional; in short: as §1
[4] = tested on: Streptococcus pneumoniae; experiment: Minimum inhibitory concentration (MIC) against Streptococcus pneumoniae by 2-fold microdilution technique; assay type: functional; in short: as §1
[5] = tested on: Enterococcus faecalis; experiment: Minimum inhibitory concentration (MIC) against Streptococcus faecalis by 2-fold microdilution technique.; assay type: functional; in short: as §1
[6] = tested on: Proteus mirabilis; experiment: Minimum inhibitory concentration (MIC) against Proteus mirabilis by 2-fold microdilution technique.; assay type: functional; in short: as §1
[7] = tested on: Haemophilus influenzae; experiment: Minimum inhibitory concentration (MIC) against Haemophilus influenzae by 2-fold microdilution technique.; assay type: functional; in short: as §1
[8] = tested on: Escherichia coli; experiment: Protective dose (PD50) against Escherichia coli infected mice; assay type: functional; conditions: read-out: PD50
In short: (§2)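 Male Swiss-Webster mice (20 ± 2 g) were challenged intraperitoneally with enough bacteria to kill untreated controls within 72 h. Drug was given orally by gavage twice: at 0 and 2 h after E. coli challenge, or at 1 and 3.5 h after S. pneumoniae challenge. PD50 is the dose in mg/kg per dose that protects 50% of animals.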

[9] = tested on: Streptococcus pneumoniae; experiment: Minimum inhibitory concentration (MIC) […] against Streptococcus pneumoniae.; assay type: functional; in short: as §1
[10] = tested on: Streptococcus pneumoniae; experiment: Protective dose (PD50) against Streptococcus pneumoniae infected mice; assay type: functional; conditions: for ED50: Streptococcus pneumoniae, read-out: PD50; in short: as §2
[11] = tested on: Staphylococcus aureus; experiment: Minimum inhibitory concentration (MIC) against Staphylococcus aureus by 2-fold microdilution technique.; assay type: functional; in short: as §1
[12] = tested on: Escherichia coli; experiment: Minimum inhibitory concentration (MIC) against Escherichia coli by 2-fold microdilution technique.; assay type: functional; in short: as §1
[13] = tested on: Mus musculus; experiment: Area under curve(AUC) was measured in mice after oral administration.; assay type: ADME, organism-based; parameters: concentration or dose not given beside the values; unit not given here; conditions: in vivo
In short: (§3)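 Male Swiss-Webster mice (20 ± 2 g) were given a single 50 mg/kg oral dose by gavage. Blood concentrations and urine levels were measured by microbiological assay, and urinary recovery was taken over 0–6 h.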

[14] = species on record: Mus musculus; experiment: Percentage of dose recovered after 0-6 hr in the urine of mice was measured.; assay type: ADME, organism-based; conditions: in vivo; in short: as §3
[15] = Half life was measured.; assay type: ADME; in short: as §3
[16] = (§4) Cmax was measured in mice after an oral dose of 50 mg/kg.; assay type: ADME, organism-based; parameters: dose 50 mg/kg, route oral; conditions: mouse, in vivo; in short: as §3
[17] = tested on: Mus musculus; experiment: as §4; assay type: ADME, organism-based; parameters: dose 50 mg/kg, route oral; conditions: in vivo; in short: as §3
[18] = Klebsiella pneumoniae, read-out: MIC
[19] = Streptococcus pyogenes, read-out: MIC
[20] = Escherichia coli, read-out: MIC
[21] = Streptococcus pneumoniae, read-out: MIC
[22] = Enterococcus faecalis, read-out: MIC
[23] = Proteus mirabilis, read-out: MIC
[24] = Haemophilus influenzae, read-out: MIC
[25] = Staphylococcus aureus, read-out: MIC

| SMILES | MIC [1, 18] | MIC [2, 19] | MIC [3, 20] | MIC [4, 21] | MIC [5, 22] | MIC [6, 23] | MIC [7, 24] | ED50 [8] | MIC [9, 21] | ED50 [10] | MIC [11, 25] | MIC [12, 20] | AUC [13] | Urinary recovery (% of dose, 0-6 h) [14] | other results |
| --- | --- | --- | --- | --- | --- | --- | --- | --- | --- | --- | --- | --- | --- | --- | --- |
| N[C@@H](C(=O)N[C@@H]1C(=O)N2C(C(=O)O)=C(C3CC3)OC[C@H]12)c1ccc(O)cc1 | 16 µg/mL (≈ 42.9 µM) | 0.016 µg/mL (≈ 0.0429 µM) | 4 µg/mL (≈ 10.7 µM) | 0.03 µg/mL (≈ 0.0804 µM) | 1 µg/mL (≈ 2.68 µM) | 2 µg/mL (≈ 5.36 µM) | 8 µg/mL (≈ 21.4 µM) | > 50 mg/kg | 0.03 µg/mL (≈ 0.0804 µM) | 3.6 mg/kg | 0.25 µg/mL (≈ 0.67 µM) | 4 µg/mL (≈ 10.7 µM) | – | – | – |
| C/C=C/C1=C(C(=O)O)N2C(=O)[C@@H](NC(=O)[C@H](N)c3ccc(O)cc3)[C@H]2SC1.O (relative stereo; 56) [CEFPROZIL, (E)-] | – | 0.016 µg/mL | – | 0.03 µg/mL | 2 µg/mL | – | 2 µg/mL | 1.2 mg/kg | – | 0.4 mg/kg | 0.13 µg/mL | – | 42 | 85% | MIC [1]: 2 µg/mL; MIC [3]: 2 µg/mL; MIC [6]: 0.25 µg/mL; MIC [9]: 0.016 µg/mL; half-life [15]: 29 min; Cmax [16]: 46000 ng/mL; MIC [12]: 1 µg/mL |
| N[C@@H](C(=O)N[C@@H]1C(=O)N2C(C(=O)O)=C(Cl)CS[C@H]12)c1ccccc1.O [CEFACLOR] | 1 µg/mL | 0.25 µg/mL | – | 0.5 µg/mL | 16 µg/mL | 0.25 µg/mL | 1 µg/mL | – | – | – | 0.25 µg/mL | 1 µg/mL | – | – | – |
| N[C@@H](C(=O)N[C@@H]1C(=O)N2C(C(=O)O)=COC[C@H]12)c1ccc(O)cc1 | 8 µg/mL (≈ 24 µM) | 0.25 µg/mL (≈ 0.75 µM) | 4 µg/mL (≈ 12 µM) | 1 µg/mL (≈ 3 µM) | 32 µg/mL (≈ 96 µM) | 4 µg/mL (≈ 12 µM) | 2 µg/mL (≈ 6 µM) | 6.2 mg/kg | 1 µg/mL (≈ 3 µM) | 33 mg/kg | 1 µg/mL (≈ 3 µM) | 4 µg/mL (≈ 12 µM) | – | – | – |
| CCCC1=C(C(=O)O)N2C(=O)[C@@H](NC(=O)[C@H](N)c3ccc(O)cc3)[C@H]2CO1 | 16 µg/mL (≈ 42.6 µM) | 0.004 µg/mL (≈ 0.0107 µM) | – | 0.008 µg/mL (≈ 0.0213 µM) | 0.03 µg/mL (≈ 0.0799 µM) | 4 µg/mL (≈ 10.7 µM) | – | – | – | – | 0.06 µg/mL (≈ 0.16 µM) | 2 µg/mL (≈ 5.33 µM) | – | – | – |
| N[C@@H](C(=O)N[C@@H]1C(=O)N2C(C(=O)O)=C(/C=C\C(F)(F)F)OC[C@H]12)c1ccc(O)cc1 (relative stereo) | 32 µg/mL (≈ 74.9 µM) | 0.008 µg/mL (≈ 0.0187 µM) | 2 µg/mL (≈ 4.68 µM) | 0.016 µg/mL (≈ 0.0374 µM) | 0.06 µg/mL (≈ 0.14 µM) | 16 µg/mL (≈ 37.4 µM) | 2 µg/mL (≈ 4.68 µM) | > 50 mg/kg | 0.016 µg/mL (≈ 0.0374 µM) | 2.7 mg/kg | 0.5 µg/mL (≈ 1.17 µM) | 2 µg/mL (≈ 4.68 µM) | – | – | – |
| C/C=C/C1=C(C(=O)O)N2C(=O)[C@@H](NC(=O)[C@H](N)c3ccc(O)cc3)[C@H]2SC1.O (relative stereo; 57) [CEFPROZIL, (E)-] | – | – | – | – | – | – | – | – | – | – | – | – | 45 | 65% | MIC [1]: 8 µg/mL; MIC [2]: 0.03 µg/mL; MIC [3]: 8 µg/mL; MIC [4]: 0.06 µg/mL; MIC [5]: 4 µg/mL; MIC [6]: 1 µg/mL; MIC [7]: 4 µg/mL; MIC [9]: 0.06 µg/mL; PD50 [10]: 0.5 mg/kg; T1/2 [15]: 47 min; MIC [11]: 0.25 µg/mL; Cmax [17]: 35000 ng/mL; MIC [12]: 8 µg/mL |
| C/C=C\C1=C(C(=O)O)N2C(=O)[C@@H](NC(=O)[C@H](N)c3ccc(O)cc3)[C@H]2CO1 (relative stereo) | 16 µg/mL (≈ 42.9 µM) | 0.016 µg/mL (≈ 0.0429 µM) | 2 µg/mL (≈ 5.36 µM) | 0.03 µg/mL (≈ 0.0804 µM) | 1 µg/mL (≈ 2.68 µM) | 1 µg/mL (≈ 2.68 µM) | 2 µg/mL (≈ 5.36 µM) | 19 mg/kg | 0.03 µg/mL (≈ 0.0804 µM) | 0.3 mg/kg | 0.25 µg/mL (≈ 0.67 µM) | 2 µg/mL (≈ 5.36 µM) | 23 | 25% | half-life [15]: 52 min; Cmax [16]: 15000 ng/mL |
